Screening data deposited in PubChem by several laboratories.
Most compounds without a hit are left out; they make up all but 1.4% or so of the library.
Thrombin inh – inhibitors of human thrombin | P00734 | alpha-thrombin, Boc-VPR-AMC fluorogenic substrate cleavage | inhibition, % at 5 µM | 220,000 tested, 0.26% active;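 active = inhibition at or above 40%; inactive = inhibition below 40%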
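signal = AMC fluorescence, 355/460 nm | material = human alpha-thrombin enzyme | control set = enzyme without compound as high, wells lacking enzyme as low | times = reaction at room temperature | read-out basis = percent inhibition scaled between no-compound controls and no-enzyme blanks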
FXIIa inh 1536 – factor XIIa (human) inhibition; inhibition, % at 5 µM; AID 800; 220,000 tested, 0.3% active; P00748; purified FXIIa, Boc-QGR-AMC fluorogenic substrate, 2 h; in the data active = inhibition above about 40%
KLK5 inh – kallikrein 5 (human) inhibition | Q9Y337 | recombinant hK5, fluorogenic AMC substrate cleavage | inhibition, % at 5 µM | 210,000 tested, 0.59% active | AID 873;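 active = inhibition of 40% or more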
FXIa inh – factor XIa (human) inhibition | inhibition, % at 5 µM | purified FXIa, Boc-Glu-Ala-Arg-AMC fluorogenic substrate | P03951 | 220,000 tested, 0.14% active | AID 798;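 active = inhibition of at least 40%; inactive = inhibition below 40%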;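 note: fluorescence of freed AMC excited at 355 nm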
Calpain2 inh – inhibitors of pig calpain II. purified calpain II, fluorogenic peptide substrate, 30 min. inhibition, % at 16 µM. 220,000 tested, 0.37% active. AID 1236;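 active = inhibition above about 50%, limit read from the data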
Furin inh – blocks human furin protease activity. P09958. purified furin, fluorogenic substrate cleavage. inhibition, % at 20 µM or 30 µM. 220,000 tested, 0.061% active; in the data active = inhibition above about 25%
Target sequence (P09958 108-714 limits assumed): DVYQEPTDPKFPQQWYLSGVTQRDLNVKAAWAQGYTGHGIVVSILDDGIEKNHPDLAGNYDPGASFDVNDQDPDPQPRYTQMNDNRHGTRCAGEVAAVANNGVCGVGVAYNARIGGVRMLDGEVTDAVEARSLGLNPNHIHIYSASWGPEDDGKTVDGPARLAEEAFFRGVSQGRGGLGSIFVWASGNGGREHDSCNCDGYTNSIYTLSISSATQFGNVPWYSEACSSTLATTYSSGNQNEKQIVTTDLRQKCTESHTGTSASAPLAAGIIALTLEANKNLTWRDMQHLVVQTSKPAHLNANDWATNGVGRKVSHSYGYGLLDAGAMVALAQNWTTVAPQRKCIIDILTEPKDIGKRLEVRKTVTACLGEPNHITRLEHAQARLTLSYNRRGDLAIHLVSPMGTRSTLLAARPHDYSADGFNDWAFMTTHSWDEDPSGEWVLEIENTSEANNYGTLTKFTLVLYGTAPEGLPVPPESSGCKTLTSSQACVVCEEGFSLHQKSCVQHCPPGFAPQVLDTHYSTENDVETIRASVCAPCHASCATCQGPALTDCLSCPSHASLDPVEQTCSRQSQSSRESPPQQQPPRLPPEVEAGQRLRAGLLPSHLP
Large screens that a line does not name were inactive.

Cc1ccc(C)c(NC2=NCC(=O)N2C2CCCCC2)c1	none
COc1cc(/C=N/NC(=O)C(=O)NCc2cccnc2)cc(OC)c1OC	none
Cc1ccc(Cl)cc1N1CCN(C(=O)CN2C(=O)c3cccc4cccc2c34)CC1	KLK5 inh 62.5
CCn1c(C(C)NC(C)=O)nc2ccccc21 (centres undefined)	KLK5 inh 56.6
Cc1c(N(C)C(=O)C2CCCN2S(=O)(=O)c2ccccc2)c(=O)n(-c2ccccc2)n1C (centres undefined)	Thrombin inh 104, KLK5 inh 71
COCC(=O)Nc1ccccc1-c1ccccc1	FXIa inh 45
COc1ccc(NC(=O)CC2C(=O)N(C)C(=S)N2Cc2ccncc2)cc1 (centres undefined)	none
Cc1ccc(NC(=S)Nc2c(C)n(C)n(-c3ccccc3)c2=O)cc1	none
Cc1nc(N2CCN(Cc3ccc4c(c3)OCO4)CC2)nc2c1C(=O)CC(c1ccco1)C2 (centres undefined)	Calpain2 inh 67.3
C=CCNS(=O)(=O)c1cccc2cc(C(=O)O)c(O)cc12	none
c1ccc2c(-c3nnc4n3CCCCC4)cc(-c3ccncc3)nc2c1	Thrombin inh 45
CC(=O)NNC(=O)c1sc(=S)n2c1[nH]c(=O)c1sccc12	none
O=C(C1Cc2ccccc2CN1S(=O)(=O)c1cccs1)N1CCCCC1 (centres undefined)	Furin inh 28
Cc1ccccc1Cn1cnc2c(NS(C)(=O)=O)c(C)c(C)cc21	FXIIa inh 1536 41
COCc1nc2ccccc2n1Cc1ccc(Br)cc1	Calpain2 inh 56.9
CCOc1ccc(Oc2ccc(S(=O)(=O)N3CCOCC3)cc2N)cc1	none
Cc1nc(C)c(C(=O)NCCC(c2ccccc2)c2ccccc2)o1	none
N/C(=N\OC(=O)c1ccc(Cl)c([N+](=O)[O-])c1)c1ccccn1	FXIIa inh 1536 98
COc1ccc(Nc2nnc(SC(C(=O)Nc3cc(C)ccc3C)c3ccccc3)s2)cc1 (centres undefined)	FXIIa inh 1536 74.9
Cn1c2c(c3ccccc31)CCSC2=O	FXIIa inh 1536 71.5
Cc1cc(F)ccc1NCc1cccnc1	none
O=P(CCCCCCCCCP(=O)(c1ccccc1)c1ccccc1)(c1ccccc1)c1ccccc1	Calpain2 inh 57
CCOC(=O)c1sc2nc(C)cc(-c3ccccc3)c2c1N	none
COc1ccc(O)c(/C=N/NC(=O)c2cc(=O)[nH]c3ccccc23)c1	FXIIa inh 1536 66
CCc1ccc(C(=O)COC(=O)CNC(=O)c2ccc(N3C(=O)c4ccccc4C3=O)cc2)cc1	KLK5 inh 43.7
Cc1cccnc1NC(=O)C1c2ccccc2Oc2ccccc21	none
CSCCC(NS(=O)(=O)c1cccs1)C(=O)NCc1ccccc1 (centres undefined)	none
COc1ccccc1NC(=O)COC(=O)/C=C/c1ccc2c(c1)OCO2	none
COc1ccc(-c2cnn3c(N)c(S(=O)(=O)c4ccccc4)cnc23)cc1	none
O=C(CSc1nnc2c(n1)[nH]c1ccc(S(=O)(=O)N3CCOCC3)cc12)Nc1ccccc1Cl	none
CN(C)C(=O)C1Cc2ccccc2CN1S(=O)(=O)c1cccs1 (centres undefined)	none
COc1ccc(C(=O)CSc2nc3ncccc3[nH]2)cc1OC	FXIIa inh 1536 102
COc1ccc(OC)c(/C=N/Nc2cc(C)nc(N3CCOCC3)n2)c1	FXIIa inh 1536 40, KLK5 inh 58
CC1(C)CC(=O)c2c(Cc3ccccc3)n[nH]c2C1	KLK5 inh 50
O=P(CCO)(c1ccccc1)c1ccccc1	none (no result: FXIIa inh 1536)
COCCn1nnnc1C(c1cc2cc(C)cc(C)c2[nH]c1=O)N1CCN(c2ccccc2F)CC1 (centres undefined)	none
CC1CCN(c2ccc(NC(=O)c3cccnc3)cc2)CC1	Furin inh 25.3
N#Cc1cnn(Cc2ccc(Cl)cc2)c1N	FXIIa inh 1536 58
COC(=O)c1ccc(C(=O)NCCCCO)cc1	none
Cc1ccc(-c2cc(C(=O)Nc3ccc(S(=O)(=O)Nc4onc(C)c4C)cc3)c3ccccc3n2)cc1	none
CCCCc1c(C)nc2c(OC)cccc2c1SCC(=O)O	none
CCn1c(Cc2ccccc2)nnc1SCC(=O)Nc1nccs1	none
O=C(O)CCC(=O)CCC(=O)c1ccc(Cl)cc1	KLK5 inh 44
CCOC(=O)[C@H]1O[C@@H]1C(=O)N[C@@H](CC(C)C)C(=O)NCCC(C)C	Calpain2 inh 96.8 (no result: Thrombin inh, FXIIa inh 1536, KLK5 inh, FXIa inh, Furin inh)
Cc1cc(=O)oc2cc(OC(=O)CCN3C(=O)c4ccccc4C3=O)ccc12	FXIIa inh 1536 63
COc1ccccc1N1CCN(C(c2cc3cc(C)ccc3[nH]c2=O)c2nnnn2C2CCCC2)CC1 (centres undefined)	none
CS(=O)(=O)N(CC(=O)NCc1ccc(Cl)cc1)C1CCCCC1	none
O=C(COc1ccccc1F)Nc1cc(S(=O)(=O)N2CCOCC2)ccc1N1CCOCC1	none
O=C(CNCC1CCCO1)N1CCCc2ccccc21 (centres undefined)	KLK5 inh 51.8
COc1ccc(OC)c(CN2CCN(C(=O)c3cccc4ccccc34)CC2)c1	KLK5 inh 44
CC(=O)c1sc(NC(=O)COc2ccc(C(C)C)c(C)c2)nc1C	none
COc1ccc2oc(C(=O)c3ccccc3)c(N)c2c1	KLK5 inh 49.5
O=C(O)COCC(=O)Nc1cc(C(F)(F)F)cc(C(F)(F)F)c1	none
NC1=NC(=O)/C(=C\c2cccnc2)S1	none
CC(C)C(OC(=O)c1cccs1)C(=O)NCc1ccc2c(c1)OCO2 (centres undefined)	FXIIa inh 1536 57
CCc1ccc(NC(=O)c2noc(C(C)C)c2[N+](=O)[O-])cc1	none (no result: KLK5 inh)
Cc1nn(C)cc1NC(=O)CC12CC3CC(CC(C3)C1)C2	KLK5 inh 52.4
COc1ccc(C(=O)ON=C2C=C(C)C(=O)C(C)=C2)cc1	FXIIa inh 1536 68.0
Cc1cc(NS(=O)(=O)c2ccc(NC(=S)NC(=O)c3ccccc3)cc2)no1	none
CCCCC1=CC2=CC(=O)C(C)(OC(=O)CC)C(=O)C2=CN1C1CCCCC1 (centres undefined)	none
CCOC(=O)c1ccc(CC(=O)c2ccc(O)c(O)c2O)o1	Calpain2 inh 57.9 (no result: KLK5 inh)
Nc1nc(SCC(=O)Nc2ccc(OCc3ccccc3)cc2)n[nH]1	KLK5 inh 44
CC(NC(=O)c1ccc(F)cc1)c1ccc(F)cc1 (centres undefined)	none
Cc1cc(C)n(-c2cccc(CN3CCC(CO)(Cc4ccccc4)CC3)c2)n1	none (no result: KLK5 inh)
CCN(Cc1ccccc1)c1ccc(/C=N/NC(=O)c2cccc(S(=O)(=O)N3CCOCC3)c2)cc1	KLK5 inh 56
COc1ccc2cc(C#N)c(SCC(=O)NNC(=O)Cc3ccccc3)nc2c1	none
COC(=O)c1ccc(-n2nnnc2SCC(=O)Nc2ccccc2C(=O)OC)cc1	none
COC(=O)c1ccccc1NC(=O)C1CCCN(S(=O)(=O)c2ccc(F)cc2)C1 (centres undefined)	none
